Several values for one entry are separate records, joined by “and”; a condition that tells them apart may be missing. Identical values can stand only once. Activity calls are given as the source filed them.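 Rule for the calls: active = dose response lowering luminescence by over half the proteasome blocker control effect, potency within ten times top dose; inactive = change in the opposite direction, plus the rest.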
Tested on: not listed separately
Test: proteasome chymotrypsin-like activity inhibition in U2OS, dose response, counter-screen for HIF activator project, cell-based, luminescence, dry powder, set 3 (AID 493213)
Details: U2OS proteasome chymotrypsin-like activity, Proteasome-Glo luminescence; at 38 µM (top of the series)
Procedure, shortened: (§1)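 repeats = duplicates | test system = U2OS cells | amount = 2,500 U2OS cells per well | schedule = 24 h plating, 4 h compound exposure, 2 h room-temperature reagent | detection = Proteasome-Glo luminescence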
With `O=C(NCCCN1CCOCC1)c1cc(-c2ccccc2)on1` the activity change, negative = inhibition was -24.4% (inactive).
In the case of `COc1ccc(CNc2nc(-c3ccccn3)nnc2-c2ccccc2)cc1`, the activity change, negative = inhibition is reported as 53.2% (inactive).
In the case of `COc1ccccc1N1CCN(Cc2ccc(O)c3ncccc23)CC1`, the activity change, negative = inhibition is reported as 27.2% (inactive).
For `O=C(c1cc(-c2ccccc2)on1)N1CCC(N2CCOCC2)CC1`, the activity change, negative = inhibition was -8.89% (inactive).
In the case of `Oc1ccc(CN2CCC3CCCCC3C2)c2cccnc12` (configuration not stated), the activity change, negative = inhibition is reported as 26.7% (inactive).
For `c1ccc(-c2nnc(-c3ccccn3)nc2NCc2cccnc2)cc1`, the activity change, negative = inhibition was 14.6% (inactive).
In the case of `CN1CCN(c2nc(-c3ccccn3)nnc2-c2ccccc2)CC1`, the activity change, negative = inhibition is reported as 20.7% (inactive).
For `Cn1c(-c2ccccc2)cnc1NC(=O)c1cc(-c2ccccc2)on1`, the activity change, negative = inhibition was -10.3% (inactive).
For `c1ccc(-c2nnc(Nc3nc(-c4ccccn4)nnc3-c3ccccc3)s2)cc1`, the activity change, negative = inhibition was -5.61% (inactive).
For `c1ccc(-c2nnc(-c3ccccn3)nc2Nc2nc3ccccc3s2)cc1`, the activity change, negative = inhibition was 28.5% (inactive).
For `c1ccc(-c2nnc(-c3ccccn3)nc2NCc2ccccn2)cc1`, the activity change, negative = inhibition was 1.56% (inactive).
In the case of `O=C(NCc1ccccc1)c1cc(-c2ccccc2)on1`, the activity change, negative = inhibition is reported as -23.1% (inactive).
For `N#CC1(c2ccccc2)CCN(Cc2ccc(O)c3ncccc23)CC1`, the activity change, negative = inhibition was 48.4% (inactive).
In the case of `CN1CCN(C(=O)c2cc(-c3ccccc3)on2)CC1`, the activity change, negative = inhibition is reported as -34.5% (inactive).
For `c1ccc(-c2nnc(-c3ccccn3)nc2NCCc2ccccn2)cc1`, the activity change, negative = inhibition was 16.8% (inactive).
With `CC(C)(C)CCNc1nc(-c2ccccn2)nnc1-c1ccccc1` the activity change, negative = inhibition was 145% (inactive) and 67.4% (inactive).
With `OCC1CCN(c2nc(-c3ccccn3)nnc2-c2ccccc2)CC1` the activity change, negative = inhibition was 6.32% (inactive).
With `C[C@@H](Nc1nc(-c2ccccn2)nnc1-c1ccccc1)C1CCCCC1` the activity change, negative = inhibition was 133% (inactive).
For `c1ccc(-c2nnc(-c3ccccn3)nc2N2CCC(C3CCCCC3)C2)cc1` (configuration not stated), the activity change, negative = inhibition was 51.6% (inactive).
In the case of `c1ccc(CNc2nc(-c3ccccn3)nnc2-c2ccccc2)cc1`, the activity change, negative = inhibition is reported as 25.8% (inactive).
In the case of `c1ccc(-c2nnc(-c3ccccn3)nc2N2CCN(c3ccncc3)CC2)cc1`, the activity change, negative = inhibition is reported as 10.3% (inactive).
With `CC(C)(C)OC(=O)N1CCN(Cc2ccc(O)c3ncccc23)CC1` the activity change, negative = inhibition was 3.79% (inactive).
For `Cc1ccccc1CNc1nc(-c2ccccn2)nnc1-c1ccccc1`, the activity change, negative = inhibition was 29.7% (inactive).
In the case of `Oc1ccc(CNC2CCc3ccccc32)c2cccnc12` (configuration not stated), the activity change, negative = inhibition is reported as 81.7% (inactive).
In the case of `Oc1ccc(CN2CCC(Cc3ccccc3)CC2)c2cccnc12`, the activity change, negative = inhibition is reported as 30.7% (inactive).
For `Clc1cccc(CNc2nc(-c3ccccn3)nnc2-c2ccccc2)c1`, the activity change, negative = inhibition was 46.4% (inactive).
With `c1ccc(-c2nnc(-c3ccccn3)nc2NCC2CCCCC2)cc1` the activity change, negative = inhibition was 49.9% (inactive).
In the case of `O=C(Nc1ncc(-c2ccccc2)o1)c1cc(-c2ccccc2)on1`, the activity change, negative = inhibition is reported as -53.8% (inactive).
With `c1ccc(-c2cccc(CNc3nc(-c4ccccn4)nnc3-c3ccccc3)c2)cc1` the activity change, negative = inhibition was 26.9% (inactive).
With `c1ccc(-c2nnc(-c3ccccn3)nc2N2CCC(c3ccccc3)C2)cc1` (configuration not stated) the activity change, negative = inhibition was -6.19% (inactive).
With `Cc1cccc(CNc2nc(-c3ccccn3)nnc2-c2ccccc2)c1` the activity change, negative = inhibition was 45.1% (inactive).
For `CN(C)c1nc(-c2ccccn2)nnc1-c1ccccc1`, the activity change, negative = inhibition was 10.9% (inactive).
With `COc1cccc(CNc2nc(-c3ccccn3)nnc2-c2ccccc2)c1` the activity change, negative = inhibition was 36.9% (inactive).
For `c1ccc(CCNc2nc(-c3ccccn3)nnc2-c2ccccc2)cc1`, the activity change, negative = inhibition was 43.3% (inactive).
In the case of `CC1CN(Cc2ccc(O)c3ncccc23)CC(C)O1` (configuration not stated), the activity change, negative = inhibition is reported as 12% (inactive).
For `CC(C)(C)c1ccc(CNc2nc(-c3ccccn3)nnc2-c2ccccc2)cc1`, the activity change, negative = inhibition was 37.7% (inactive).
With `Cn1c(NC(=O)c2cc(-c3ccccc3)on2)nc2ccccc21` the activity change, negative = inhibition was -1.13% (inactive).
For `Cc1ccc(CNc2nc(-c3ccccn3)nnc2-c2ccccc2)cc1C`, the activity change, negative = inhibition was 76.7% (inactive).
With `Oc1ccc(CNC2Cc3ccccc3C2)c2cccnc12` the activity change, negative = inhibition was 26.4% (inactive).
With `OCC1CCN(Cc2ccc(O)c3ncccc23)CC1` the activity change, negative = inhibition was 51.9% (inactive).
In the case of `Cc1ccc(CNc2nc(-c3ccccn3)nnc2-c2ccccc2)cc1`, the activity change, negative = inhibition is reported as 14.3% (inactive).
For `O=C(NCC1CCCCC1)c1cc(-c2ccccc2)on1`, the activity change, negative = inhibition was -23.5% (inactive).
With `Cc1cccc(Nc2nc(-c3ccccn3)nnc2-c2ccccc2)n1` the activity change, negative = inhibition was -11.6% (inactive).
In the case of `c1ccc(-c2nnc(-c3ccccn3)nc2Nc2cnc3ccccc3n2)cc1`, the activity change, negative = inhibition is reported as -2.5% (inactive).
With `Oc1ccc(CN2CCc3ccccc3C2)c2cccnc12` the activity change, negative = inhibition was 65.3% (inactive) and 46.7% (inactive).
With `O=C(c1cc(-c2ccccc2)on1)N1CCC(CO)CC1` the activity change, negative = inhibition was -22.3% (inactive).
For `O=C(NCCCn1ccnc1)c1cc(-c2ccccc2)on1`, the activity change, negative = inhibition was 9.43% (inactive).
For `Cc1ccc(Nc2nc(-c3ccccn3)nnc2-c2ccccc2)cn1`, the activity change, negative = inhibition was -25% (inactive).
In the case of `c1ccc(-c2nnc(-c3ccccn3)nc2N2CCC(N3CCOCC3)CC2)cc1`, the activity change, negative = inhibition is reported as 16.5% (inactive).
For `Cc1ccc(NC(=O)c2cc(-c3ccccc3)on2)cn1`, the activity change, negative = inhibition was 14.5% (inactive).
In the case of `Cc1ccccc1CNC(=O)c1cc(-c2ccccc2)on1`, the activity change, negative = inhibition is reported as -46.6% (inactive).
With `OCCCNc1nc(-c2ccccn2)nnc1-c1ccccc1` the activity change, negative = inhibition was -5.89% (inactive).
With `O=C(NCCN1CCCCC1)c1cc(-c2ccccc2)on1` the activity change, negative = inhibition was -24.8% (inactive).
For `CC(Nc1nc(-c2ccccn2)nnc1-c1ccccc1)c1ccccc1` (configuration not stated), the activity change, negative = inhibition was 22.8% (inactive).
In the case of `O=C(Nc1nnc(-c2ccccc2)s1)c1cc(-c2ccccc2)on1`, the activity change, negative = inhibition is reported as -5.17% (inactive).
For `c1ccc(-c2nnc(-c3ccccn3)nc2NCC2CC2)cc1`, the activity change, negative = inhibition was -6.55% (inactive).
For `c1ccc(-c2nnc(-c3ccccn3)nc2NCC2CCOCC2)cc1`, the activity change, negative = inhibition was 6.73% (inactive).
With `C[C@H](Nc1nc(-c2ccccn2)nnc1-c1ccccc1)C1CCCCC1` the activity change, negative = inhibition was 72.6% (inactive).
In the case of `c1ccc(-c2ccc(CNc3nc(-c4ccccn4)nnc3-c3ccccc3)cc2)cc1`, the activity change, negative = inhibition is reported as 22% (inactive).
For `c1ccc(-c2csc(Nc3nc(-c4ccccn4)nnc3-c3ccccc3)n2)cc1`, the activity change, negative = inhibition was -8.99% (inactive).
In the case of `Cn1c(-c2ccccc2)cnc1Nc1nc(-c2ccccn2)nnc1-c1ccccc1`, the activity change, negative = inhibition is reported as 6.25% (inactive).
For `c1ccc(-c2nnc(-c3ccccn3)nc2NCCCN2CCOCC2)cc1`, the activity change, negative = inhibition was 6.94% (inactive).
With `C=CCNc1nc(-c2ccccn2)nnc1-c1ccccc1` the activity change, negative = inhibition was 4.88% (inactive).
In the case of `O=C(NCCN1CCOCC1)c1cc(-c2ccccc2)on1`, the activity change, negative = inhibition is reported as -26.6% (inactive).
In the case of `O=C(Nc1cnc2ccccc2c1)c1cc(-c2ccccc2)on1`, the activity change, negative = inhibition is reported as -16.4% (inactive).
For `C[C@@H](Nc1nc(-c2ccccn2)nnc1-c1ccccc1)c1ccccc1`, the activity change, negative = inhibition was 79.4% (inactive).

Tested on: U2OS proteasome chymotrypsin-like activity, Proteasome-Glo luminescence
Test: as above
Details: not given
Procedure, shortened: as §1
`c1ccc(-c2cnc(Nc3nc(-c4ccccn4)nnc3-c3ccccc3)s2)cc1` showed an AC50 of 2.42 µM.
Work on `O=C(Nc1ccc2ccccc2n1)c1cc(-c2ccccc2)on1` yielded an AC50 of 29.1 µM.
Work on `O=C(NCC1CC1)c1cc(-c2ccccc2)on1` yielded an AC50 of 33.7 µM.
With `O=C(Nc1ncc2ccccc2n1)c1cc(-c2ccccc2)on1` the AC50 was 28.1 µM.
Compound `O=C(c1cc(-c2ccccc2)on1)N1CCN(c2ccncc2)CC1` has an AC50 of 2.52 µM.
`CN(C)CCNC(=O)c1cc(-c2ccccc2)on1` gave an AC50 of 33.4 µM.
Compound `Cc1cccc(CNC(=O)c2cc(-c3ccccc3)on2)c1` has an AC50 of 39.4 µM.
Compound `CCCCNC(=O)c1cc(-c2ccccc2)on1` has an AC50 of 21.5 µM.
`O=C(NCCCO)c1cc(-c2ccccc2)on1` showed an AC50 of 3.88 µM.
Compound `CC(C)(C)CCNC(=O)c1cc(-c2ccccc2)on1` has an AC50 of 36.5 µM.
Compound `Cc1cccc(NC(=O)c2cc(-c3ccccc3)on2)n1` has an AC50 of 17.3 µM.

From PubChem BioAssay AID493213 (Broad Institute, 2011)
